Assay results from different studies.
Each line is one published result; the experiments were not run side by side.
Effect on: enzyme activity
Mode: inhibitor
CHEK2: Serine/threonine-protein kinase Chk2 (CHEK2, Homo sapiens, UniProt O96017)

| Compound | target | method | concentration | remaining activity |
| --- | --- | --- | --- | --- |
| Cc1cnc(NC2CCOCC2)nc1-n1cnc(C(=O)NC(CN)c2cc(F)cc(Cl)c2)c1 (stereo not drawn) | CHEK2 | radiometric | 1 µM | 75% |
| CC(C)(O)[C@H]1CC[C@H](Nc2ccc3ncc(-c4cccc(C(F)(F)F)c4)n3n2)CC1 | CHEK2 | – | 1 µM | 97.4% |
| Cn1c(=O)n(-c2ccc(C(C)(C)C#N)cc2)c2c3cc(-c4cnc5ccccc5c4)ccc3ncc21 | CHEK2 | – | 10 µM | 80% |
| CCN(CC)c1ccc(C2=NNC(=O)CC2C)cc1[N+](=O)[O-] (stereo not drawn) | CHEK2 | – | 10 µM | 101% |
| Nc1nc(NC2CCCCC2)sc1C(=O)c1ccccc1 | CHEK2 | – | 10 µM | 61% |
| O=C(Nc1cnn(-c2csc(C(=O)NC3COC3)c2)c1)Nc1c(F)cccc1Cl | CHEK2 | – | 5 µM | 91.5% |
| CC(C)(C)c1nc2c(s1)c1nc(N)ncc1c1ccc(NS(=O)(=O)c3c(F)cccc3F)c(F)c12 | CHEK2 | radiometric | 1 µM | 72% |
| CC(C)(C)C(=O)c1sc(NC2CCCCC2)nc1N | CHEK2 | – | 10 µM | 53% |
| Cc1ccc(NC(=O)c2ccc(C)c(C(F)(F)F)c2)cc1C#Cc1nn(C2CCC(O)CC2)c2ncnc(N)c12 (stereo not drawn) | Serine/threonine-protein kinase Chk2 (CHEK2, Homo sapiens, UniProt O96017, R145W) | – | 10 µM | 102% |
| FC(F)c1nc2ccccc2n1-c1nc(N2CCOCC2)nc(N2CCOCC2)n1 | CHEK2 | – | 10 µM | 88% |
| COc1cc(Nc2cnc(C#N)c(O[C@H](C)CN(C)C)n2)ncc1-c1cnn(C)c1 | CHEK2 | radiometric | 1 µM | 81% |
| CCCOc1ccc(OC)c(F)c1C(=O)c1ccc(C(=O)N[C@@H]2CNC[C@H]2NC(=O)c2ccc3[nH]ncc3c2)cc1 | CHEK2 | – | 10 µM | 13% |
